Drawing on ChEMBL document CHEMBL3526009, “Breast cancer resistance protein (ABCG2) determines distribution of genistein phase II metabolites: reevaluation of the roles of ABCG2 in the disposition of genistein” (Drug Metab Dispos, 2012), this text covers Drug excretion and Stability for one compound.

Data set [1] is described as follows: Biliary excretion in wild-type FVB mouse treated with genistein measured after 2.5 hrs post intestinal perfusion by UPLC-MS/MS analysis. In kind it is ADME, Bile. The conditions noted are these: in vivo, other. The essentials:
(§1)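 Gallbladder bile taken after 2.5 h of simultaneous small intestine/colon perfusion with 10 μM genistein (HBSS pH 7.4, 0.191 ml/min) in FVB or Bcrp1(−/−) mice (n = 4). Bile diluted 20-fold in HBSS, daidzein internal standard in acetonitrile added, dried and reconstituted. Genistein and conjugates quantified by UPLC-MS/MS.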

Data set [2] can be described thus: Biliary excretion in BCRP-/- mouse treated with genistein measured after 2.5 hrs post intestinal perfusion by UPLC-MS/MS analysis. In kind it is ADME, Bile. The conditions noted are these: in vivo, other. An outline of the steps: as §1
The test system of data set [3] is Blood. The data set is described as follows: Stability in Wistar rat blood at 3 uM up to 4 hrs by UPLC-MS/MS analysis. In kind it is ADME, tissue-based. An outline of the steps: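 Genistein glucuronide mixture (G-7-G plus G-4′-G, 3 μM) with 3.8 μM genistein incubated in fresh rat whole blood, 37°C shaking water bath. Sampled at 0, 60, 120 and 240 min. Reaction stopped with acetonitrile containing daidzein internal standard. Genistein and conjugates quantified by UPLC-MS/MS using multiple reaction monitoring. n = 3.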

Data set [4] in a line: Stability in potassium phosphate buffer at pH 7.4 up to 4 hrs. It counts as physicochemical. Particulars: pH 7.4, 4 h. An outline of the steps: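 Negative control run under the blood-incubation conditions but in 50 mM potassium phosphate buffer, pH 7.4, instead of blood. Genistein glucuronides (G-7-G plus G-4′-G, with aglycone) or sulfates (G-7-S plus G-4′-S, with aglycone) held at 37°C in a shaking water bath up to 4 h. Sampled at 0, 60, 120 and 240 min and read by UPLC-MS/MS.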

For the compound `O=C(O)[C@H]1O[C@@H](Oc2cc(O)c3c(=O)c(-c4ccc(O)cc4)coc3c2)[C@H](O)[C@@H](O)[C@@H]1O`, the Drug excretion result in data set [1] and in data set [2] was “metabolite_detected” throughout. Moreover, the Stability entry in data set [3] and in data set [4] was “Stable” throughout.
